Screens from PubChem.
TRPC6 activator: activators of mouse TRPC6 channel | HEK293-TRPC6 membrane potential dye fluorescence; active compounds read high | B-score at 10 µM | 310,000 compounds, 0.13% hits | AID 2550;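 active = B-score of the integrated fluorescence ratio above library mean plus 3 SD, and starting fluorescence ratio within library mean plus 5 SD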;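 note: higher score means more depolarization so channel activation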
TRPC6 inhibitor: mouse TRPC6 channel inhibition. Q61143. 310,000 compounds, 1.1% hits. HEK293-TRPC6, membrane potential dye, ACh-evoked depolarization; active compounds read low. B-score at 10 µM. AID 2553;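 active = B-score under library mean minus 3 SD, initial fluorescence not abnormally high, positive integrated signal ratio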;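 note: B-score derived from integrated fluorescence ratio over the kinetic read; more negative B-score means stronger inhibition of depolarization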
TRPC4 block: blocks the mouse TRPC4 cation channel; Q9QUQ5; 300,000 compounds, 0.39% hits; HEK293 TRPC4beta/mu-opioid, DAMGO-evoked Fluo4 calcium flux; active compounds read low; B-score at 10 µM;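 active = B-score over 3 SD under the library average, no early fluorescence shift, positive overall ratio signal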
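Material: HEK293 cells with stable TRPC4beta plus mu-opioid receptor expression; probe or stimulus: DAMGO in two steps, submaximal then maximal; technique: Fluo4 calcium fluorescence by kinetic imaging, 5 s 1 Hz baseline; measure: integrated fluorescence ratio relative to baseline, converted to per-well B score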
TRPC4 potent: allosteric potentiators of mouse TRPC4 channel; Q9QUQ5; B-score at 10 µM; AID 2227; 310,000 compounds, 0.42% hits; HEK293 TRPC4beta/mu-opioid, DAMGO EC20, Fluo-4 Ca2+ flux; active compounds read high;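 active = B-score of calcium response area above 5 SD of library B-scores, with initial fluorescence ratio within 5 SD of library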
TRPC4 agonist: opens the mouse TRPC4 cation channel; Q9QUQ5; HEK293 TRPC4beta/mu-opioid, Fluo4 calcium fluorescence; active compounds read high; B-score at 10 µM; 310,000 compounds, 0.49% hits; AID 2237;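 active = B-score above 5 SD of library B-scores, and initial fluorescence ratio not above library mean plus 5 SD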;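 note: positive B-score marks a calcium rise read as TRPC4 activation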
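Assay system – TRPC4beta and mu-opioid receptor HEK293 stable cells · Measured by – Fluo4 fluorescence, kinetic · Schedule – dye loading 45 min room temperature, 110 s kinetic read · Read-out – B-scored integrated calcium fluorescence ratio · Controls – buffer and maximal DAMGO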
TRPC4 spec 2: mouse TRPC4 off-target activity of TRPC6 inhibitors, second screen; 920 compounds, 42% hits; inhibition, % at 10 µM; HEK293 TRPC4/MOR, membrane potential dye fluorescence; channel activated by saturating DAMGO dose; shares compounds with TRPC6 inhibitor;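 active = compounds whose fluorescence signal differed from control wells by over 3 SD, either direction, in both duplicate plates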
TRPC4 spec: tests whether TRPC6 inhibitors also affect mouse TRPC4; activity change, negative = inhibition, % at 10 µM; 920 compounds, 61% hits; shares compounds with TRPC6 inhibitor; HEK293 TRPC4/mu-opioid, membrane potential fluorescence;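 active = rise or fall in signal beyond 3 SD of buffer-only wells in both replicate plates, either sign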;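 note: integrated kinetic ratio of fluorescence range over baseline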
HEK293 MPD ctr 2-1: second counter-screen for TRPC6 inhibitors: parental HEK293 cells. 920 compounds, 31% hits. parental HEK293 membrane potential dye fluorescence; maximal acetylcholine challenge after compound addition. shares compounds with TRPC6 inhibitor. signal change vs control, % at 10 µM;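 active = membrane potential signal moving either way by over 3 SD of the maximum-effect control, in both duplicate plates, meaning non-specific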
HEK293 MPD ctr-1: parental HEK293 nonspecific activity of TRPC6 inhibitors; shares compounds with TRPC6 inhibitor; parental HEK293 membrane potential dye fluorescence; membrane potential signal change, % at 10 µM; 920 compounds, 60% hits; AID 2780;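 active = membrane potential signal shifting up or down by more than 3 SD of buffer-only wells, on both duplicate plates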
HEK293 MPD ctr-2: counter-screen for TRPC6 modulators: effect in parental HEK293 cells. shares compounds with TRPC6 inhibitor. membrane potential signal change, % at 10 µM. 2,400 compounds, 51% hits. membrane potential dye fluorescence;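 active = membrane potential signal moves up or down beyond 5 SD from buffer-only wells, on both duplicate plates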
HEK293 MPD ctr 2-2: second check of TRPC6 modulator effects in parental HEK293 cells; shares compounds with TRPC6 inhibitor; membrane potential dye fluorescence; after compound, maximal acetylcholine stimulation; inhibition, % at 10 µM; 2,400 compounds, 14% hits;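 active = membrane potential signal drops by more than 5 SD from the mean control signal, in both duplicate plates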
TRPC4 ctr mod: selectivity of TRPC6 modulators against mouse TRPC4 | shares compounds with TRPC6 inhibitor | HEK293 TRPC4/mu-opioid, membrane potential fluorescence | 2,400 compounds, 69% hits | AID 488927 | percent change from control (negative = decrease, positive = increase), % at 10 µM;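 active = membrane potential signal moved up or down beyond 5 SD of buffer control wells, in both duplicate plates, actives on both sides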
TRPC4 ctr inh 2: second check of whether TRPC6 modulators also affect mouse TRPC4 | shares compounds with TRPC6 inhibitor | HEK293 TRPC4/mu-opioid, membrane potential dye fluorescence; stimulated with maximal-effect DAMGO | inhibition, % at 10 µM | 2,400 compounds, 55% hits | AID 488928;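 active = drop in membrane potential signal beyond 5 SD of the control wells in both duplicate plates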;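 note: TRPC4 counter screen for TRPC6 hits run under conditions tuned for TRPC6 not TRPC4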
TRPC6 inh conf: confirmation of mouse TRPC6 inhibitors | shares compounds with TRPC6 inhibitor | HEK293-TRPC6, membrane potential dye, ACh-evoked depolarization | inhibition, % at 10 µM | 3,300 compounds, 43% hits;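 active = fluorescence ratio falls more than 5 SD below the full-stimulation control mean, in both duplicate runs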;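 note: integrated fluorescence ratio of peak minus minimum over baseline after agonist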
TRPC6 act conf: confirmation of mouse TRPC6 activators. shares compounds with TRPC6 inhibitor. HEK293-TRPC6 membrane potential dye fluorescence, FDSS. activation, % at 10 µM. 2,800 compounds, 11% hits;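 active = ratio signal rise beyond 5 SD above unstimulated control wells' mean, seen in both duplicate runs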
Each line names hits and unclear results; the compound was inactive in the other large screens (follow-up assays come after a bar, where shown). This is a sample that favours compounds with a hit; in the whole collection about 2.3% have one here.

CCN(CC)c1cccc(OC2=NS(=O)(=O)c3ccccc32)c1	none
COc1cc2c(cc1OC)C1(Nc3c-2c(Cc2ccccc2)nn3-c2ccccc2)C(=O)Nc2ccccc21 (configuration not stated)	TRPC6 inhibitor -6.78 | TRPC4 spec 2 inactive | TRPC4 spec -9.5% | HEK293 MPD ctr 2-1 inactive | HEK293 MPD ctr-1 inactive | TRPC6 inh conf inactive | TRPC6 act conf inactive
COc1cccc(CNc2nc3ccccc3n2CCN2CCCCC2)c1	TRPC6 inhibitor -6.08 | HEK293 MPD ctr-2 inactive | HEK293 MPD ctr 2-2 inactive | TRPC4 ctr mod inactive | TRPC4 ctr inh 2 55.5% | TRPC6 inh conf 35.0% | TRPC6 act conf inactive
O=C1NC(=Nc2ccccc2Cl)S/C1=C\c1cc([N+](=O)[O-])ccc1O	TRPC6 activator 34, TRPC4 agonist 82 | HEK293 MPD ctr-2 active | HEK293 MPD ctr 2-2 inactive | TRPC4 ctr mod 380% | TRPC4 ctr inh 2 65% | TRPC6 inh conf inactive | TRPC6 act conf 658%
Nc1ccc(CSc2ccc(Cl)cc2)cc1	none
C=CCn1c(SCCN2CCCC2)nc2c([nH]c3ccccc32)c1=O	TRPC6 inhibitor -8.6, TRPC4 potent 17 | HEK293 MPD ctr-2 inactive | HEK293 MPD ctr 2-2 inactive | TRPC4 ctr mod -17.5% | TRPC4 ctr inh 2 65.5% | TRPC6 inh conf 53.0% | TRPC6 act conf inactive
O=C(NC1CCCCC1)C1CCCN1S(=O)(=O)c1ccc(F)cc1 (configuration not stated)	TRPC6 inhibitor -8.1 | TRPC4 spec 2 inactive | TRPC4 spec inactive | HEK293 MPD ctr 2-1 inactive | HEK293 MPD ctr-1 inactive | TRPC6 inh conf inactive | TRPC6 act conf inactive
CCCCC(CC)Cn1c(N)c(C#N)c2nc3ccccc3nc21 (configuration not stated)	TRPC6 inhibitor -6 | HEK293 MPD ctr-2 inactive | HEK293 MPD ctr 2-2 inactive | TRPC4 ctr mod inactive | TRPC4 ctr inh 2 inactive | TRPC6 inh conf inactive | TRPC6 act conf inactive
CC(C)C(O)(C#CCN1CCCC1)c1ccccc1 (configuration not stated)	TRPC6 inhibitor -5.9 | HEK293 MPD ctr-2 inactive | HEK293 MPD ctr 2-2 64% | TRPC4 ctr mod 11% | TRPC4 ctr inh 2 inactive | TRPC6 inh conf 68%
Cc1ccc(-c2c[n+](CC(=O)Nc3c(C)cccc3C)c3n2CCC3)cc1	none
CCOC(=O)c1c(C)n(C)c2ccc(OC)c(NC(=O)CCN3CCC(Cc4ccccc4)CC3)c12	TRPC6 inhibitor -5.24 | HEK293 MPD ctr-2 inactive | HEK293 MPD ctr 2-2 inactive | TRPC4 ctr mod inactive | TRPC4 ctr inh 2 69.5% | TRPC6 inh conf 53.5% | TRPC6 act conf inactive
COc1ccc(S(=O)(=O)Nc2ccccc2-c2nnn(CC(=O)Nc3ccccc3OC)n2)cc1	TRPC6 inhibitor -5.28 | HEK293 MPD ctr-2 inactive | HEK293 MPD ctr 2-2 inactive | TRPC4 ctr mod inactive | TRPC4 ctr inh 2 inactive | TRPC6 inh conf inactive | TRPC6 act conf inactive
CC1=NCCN1CCNC(=O)Nc1ccc(F)cc1	none
COc1ccc(CN(C(=O)CN2C(=O)COc3ccccc32)C2CCCC2)c(OC)c1	TRPC6 activator 12 | HEK293 MPD ctr-2 319% | HEK293 MPD ctr 2-2 inactive | TRPC4 ctr mod inactive | TRPC4 ctr inh 2 inactive | TRPC6 inh conf inactive | TRPC6 act conf inactive
Cc1cc(NC(=O)CSc2nc(-c3ccccc3)c(C#N)c(=O)[nH]2)no1	none
CCNC(=O)C1CCCN1C(=O)C(CCCN=C(N)N)NC(=O)C(CC(C)C)NC(=O)C(Cc1cn(Cc2ccccc2)cn1)NC(=O)C(Cc1ccc(O)cc1)NC(=O)C(CO)NC(=O)C(Cc1c[nH]c2ccccc12)NC(=O)C(Cc1cnc[nH]1)NC(=O)C1CCC(=O)N1 (configuration not stated)	none
CC1(c2nnc(-c3ccc(F)cc3)o2)CC(c2ccc([N+](=O)[O-])cc2)=NO1 (configuration not stated)	none
O=C(Nc1ccc(N2CCCC2)cc1)c1ccc(Cl)cc1Cl	none
CN(C)c1ccc(/C=C2\SC(N3CCCCC3)=NC2=O)cc1	TRPC6 inhibitor -5.3 | HEK293 MPD ctr-2 396% | HEK293 MPD ctr 2-2 inactive | TRPC4 ctr mod 34% | TRPC4 ctr inh 2 inactive | TRPC6 inh conf inactive
N=c1ccn(Cc2ccc(Cl)cc2)cc1	none
O=C(c1ccc(COc2ccccc2Br)o1)N1N=C(C(F)F)CC1(O)C(F)F (configuration not stated)	none
CCN1CCN(C(=O)c2ccc(C)c(S(=O)(=O)Nc3cccc(C)c3)c2)CC1	TRPC6 inhibitor -5.77 | HEK293 MPD ctr-2 inactive | HEK293 MPD ctr 2-2 inactive | TRPC4 ctr mod inactive | TRPC4 ctr inh 2 inactive | TRPC6 inh conf inactive | TRPC6 act conf inactive
CCOc1cc(-c2nccc3cc(OC)c(OC)cc23)cc(OCC)c1OCC	none
N#Cc1cc2c(=O)n3ccccc3nc2n(CCCN2CCOCC2)c1=O	TRPC6 inhibitor -12 | HEK293 MPD ctr-2 -285% | HEK293 MPD ctr 2-2 85% | TRPC4 ctr mod -48% | TRPC4 ctr inh 2 49% | TRPC6 inh conf 56% | TRPC6 act conf inactive
CN(C)CCNc1nc2sc3c(c2c(=O)n1-c1ccc(F)cc1)CCCCC3	TRPC6 inhibitor -5.78 | HEK293 MPD ctr-2 inactive | HEK293 MPD ctr 2-2 inactive | TRPC4 ctr mod inactive | TRPC4 ctr inh 2 50.5% | TRPC6 inh conf inactive | TRPC6 act conf inactive
COc1cccc(CN2C(=O)CCC2(C)C(=O)NCCc2ccc(OC)c(OC)c2)c1 (configuration not stated)	none
